From ChEMBL document CHEMBL4627249, “New modification strategy of matrine as Hsp90 inhibitors based on its specific L conformation for cancer treatment” (Bioorg Med Chem, 2020)
Active and inactive are the calls of the source. The rule behind the calls is not given here.

Tests used:
HeLa = test: Antiproliferative activity against human HeLa cells assessed as reduction in cell viability after 48 hrs by MTT assay; type: functional, cell-based
Summary of the method: (§1)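 HepG2 or HeLa cells in DMEM with 10% FBS and 1% penicillin-streptomycin were preincubated 24 h (37 °C, 5% CO2). They were then exposed for 48 h to 1, 5, 10, 20, 50 and 100 µM, diluted in medium from DMSO stocks. MTT (5 mg/mL, 20 µL) was added for 4 h, formazan dissolved in DMSO, and A490 read. Each concentration was run in triplicate. IC50 is the mean from dose-response curves of at least three independent experiments; cisplatin was the positive control.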

HepG2 = test: Antiproliferative activity against human HepG2 cells assessed as reduction in cell viability after 48 hrs by MTT assay; type: functional, cell-based; conditions: HepG2, 48 h; summary of the method: as §1
MDA-MB-231 = test: Antiproliferative activity against human MDA-MB-231 cells assessed as reduction in cell viability after 48 hrs by MTT assay; type: functional, cell-based; conditions: MDA-MB-231, 48 h
[1] = biological target: Heat shock protein HSP90 (Homo sapiens) (UniProt P07900+P08238)

With `Nc1c2c(nc3ccc([N+](=O)[O-])cc13)N1C[C@@H]3CCCN4CCC[C@@H]([C@H]34)[C@H]1CC2` as the molecule, how does the IC50 (HeLa) read?
The IC50 was 69.2 µM.

What about the IC50 (HepG2) of the same molecule?
The IC50 was 35.1 µM.

And the IC50 (MDA-MB-231)?
The IC50 was 24.4 µM.

And the ΔTm [1]?
Its ΔTm is -0.24 °C.

What does the source list for `Clc1ccc(/N=C2\CCC[C@@H]3[C@H]4CCCN5CCC[C@@H](CN23)[C@@H]45)cc1`?
IC50 (HeLa): > 100 µM; IC50 (HepG2): > 100 µM; IC50 (MDA-MB-231): 73.4 µM; deltaTm [1]: inactive

For `O=C1CCCC[C@@H]2[C@H]3CCCN4CCC[C@@H](CN12)[C@@H]34`, which IC50 (HeLa) is on record?
The IC50 was > 100 µM.

What about the IC50 (HepG2) of the same molecule?
The IC50 was > 100 µM.

And the IC50 (MDA-MB-231)?
The IC50 was > 100 µM.

What does the source list for `O=C1C[C@@H]2[C@H]3CCCN4CCC[C@@H](CN12)[C@@H]34`?
IC50 (HeLa): > 100 µM; IC50 (HepG2): > 100 µM; IC50 (MDA-MB-231): > 100 µM; ΔTm [1]: 0.44 °C

What does the source list for `Nc1c2c(nc3ccc(F)cc13)N1C[C@@H]3CCCN4CCC[C@@H]([C@H]34)[C@H]1CC2`?
IC50 (HeLa): 18.8 µM; IC50 (HepG2): 13.1 µM; IC50 (MDA-MB-231): 37.3 µM; ΔTm [1]: -2.3 °C

What does the source list for `c1ccc(Oc2ccc(/N=C3\CCC[C@@H]4[C@H]5CCCN6CCC[C@@H](CN34)[C@@H]56)cc2)cc1`?
IC50 (HeLa): 33.7 µM; IC50 (HepG2): 51.3 µM; IC50 (MDA-MB-231): 55.2 µM; ΔTm [1]: -1.3 °C

`N#Cc1ccccc1/N=C1\CCC[C@@H]2[C@H]3CCCN4CCC[C@@H](CN12)[C@@H]34` was tested. Which IC50 (HeLa) did it give?
The IC50 was > 100 µM.

And the IC50 (HepG2)?
The IC50 was > 100 µM.

And the IC50 (MDA-MB-231)?
Its IC50 is > 100 µM.

And the ΔTm [1]?
Its ΔTm is -1.44 °C.

What does the source list for `CCOc1ccc(/N=C2\CCC[C@@H]3[C@H]4CCCN5CCC[C@@H](CN23)[C@@H]45)cc1`?
IC50 (HeLa): > 100 µM; IC50 (HepG2): 97.5 µM; IC50 (MDA-MB-231): > 100 µM; ΔTm [1]: 0 °C

Which results are given for `Nc1c2c(nc3ccc(Cl)cc13)N1C[C@@H]3CCCN4CCC[C@@H]([C@H]34)[C@H]1CC2`?
IC50 (HeLa): 8.9 µM; IC50 (HepG2): 6.4 µM; IC50 (MDA-MB-231): 14.3 µM; ΔTm [1]: -6.58 °C

With `COc1ccc2nc3c(c(N)c2c1)CC[C@@H]1[C@H]2CCCN4CCC[C@@H](CN31)[C@@H]24` as the molecule, how does the IC50 (HeLa) read?
Its IC50 is 18 µM.

And the IC50 (HepG2)?
Its IC50 is 10.9 µM.

And the IC50 (MDA-MB-231)?
The IC50 was 21.2 µM.

What about the ΔTm [1] of the same molecule?
Its ΔTm is -5.48 °C.
